Assay [1] has as its target T1, Angiotensin-converting enzyme (Oryctolagus cuniculus, UniProt P12822).
T1 sequence (P12822 whole entry): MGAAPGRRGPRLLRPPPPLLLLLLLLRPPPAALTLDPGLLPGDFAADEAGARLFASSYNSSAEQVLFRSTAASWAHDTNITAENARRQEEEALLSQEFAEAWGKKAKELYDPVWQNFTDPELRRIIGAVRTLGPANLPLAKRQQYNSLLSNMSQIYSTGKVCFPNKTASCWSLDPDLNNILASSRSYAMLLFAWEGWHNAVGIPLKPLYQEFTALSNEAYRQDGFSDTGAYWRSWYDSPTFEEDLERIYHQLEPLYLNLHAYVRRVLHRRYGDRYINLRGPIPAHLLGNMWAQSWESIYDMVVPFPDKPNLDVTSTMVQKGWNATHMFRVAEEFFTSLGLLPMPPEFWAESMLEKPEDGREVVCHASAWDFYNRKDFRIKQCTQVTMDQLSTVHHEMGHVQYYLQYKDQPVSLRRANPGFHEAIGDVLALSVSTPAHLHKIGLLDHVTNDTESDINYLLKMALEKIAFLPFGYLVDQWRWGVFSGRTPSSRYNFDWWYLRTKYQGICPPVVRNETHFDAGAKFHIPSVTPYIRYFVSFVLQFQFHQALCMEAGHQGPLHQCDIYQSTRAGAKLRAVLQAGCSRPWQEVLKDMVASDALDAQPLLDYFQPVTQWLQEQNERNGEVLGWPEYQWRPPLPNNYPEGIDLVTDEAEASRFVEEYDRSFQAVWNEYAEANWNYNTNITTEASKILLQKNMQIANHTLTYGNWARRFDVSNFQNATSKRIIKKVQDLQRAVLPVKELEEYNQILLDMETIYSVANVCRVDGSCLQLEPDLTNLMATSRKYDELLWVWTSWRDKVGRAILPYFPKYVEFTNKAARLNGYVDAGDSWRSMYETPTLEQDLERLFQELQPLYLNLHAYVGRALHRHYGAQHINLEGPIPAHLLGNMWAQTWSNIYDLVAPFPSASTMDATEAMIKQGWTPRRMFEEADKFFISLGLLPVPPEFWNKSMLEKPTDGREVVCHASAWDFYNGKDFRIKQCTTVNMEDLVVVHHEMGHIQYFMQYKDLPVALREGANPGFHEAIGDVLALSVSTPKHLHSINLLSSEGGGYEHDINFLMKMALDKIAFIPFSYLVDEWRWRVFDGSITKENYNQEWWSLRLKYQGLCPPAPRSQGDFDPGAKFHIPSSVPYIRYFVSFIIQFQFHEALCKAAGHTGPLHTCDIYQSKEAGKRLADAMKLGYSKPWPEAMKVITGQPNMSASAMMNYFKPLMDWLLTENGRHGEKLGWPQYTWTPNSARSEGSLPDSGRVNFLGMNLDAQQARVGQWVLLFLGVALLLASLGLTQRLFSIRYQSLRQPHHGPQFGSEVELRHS
The assay can be described thus: In vitro inhibition of Angiotensin I converting enzyme activity at pH 8.5 in rabbit lung. The assay is classed as tissue-based. The note with it: read-out: I50.

For assay [2], the target named is T1, Angiotensin-converting enzyme. Description: In vitro inhibition of Angiotensin I converting enzyme activity in rabbit lung. Type of assay: tissue-based. The note with it: read-out: I50.
Assay [3] addresses Angiotensin-converting enzyme (Rattus norvegicus) (UniProt P47820). The assay can be described thus: The time to 50% recovery of the angiotensin I response was measured after po administration at 1.5 mg/kg; 10-60.
Assay [4] has the same target. The assay can be described thus: Percentage inactivation of the angiotensin I induced vasopressor response in normotensive conscious rats after po administration at dose 1.5 mg/kg; 14-16.
For assay [5], the target named is T1, Angiotensin-converting enzyme. The assay can be described thus: Inhibition of the activity of rabbit lung Angiotensin I converting enzyme. Summed up: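 Rabbit lung acetone-powder ACE, crude and dialyzed. Enzyme was added to substrate ± inhibitor and the reaction stopped with HCl after 10 min. Hippuric acid was extracted into AcOEt and read at 228 nm.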
Assay [6] relates to Rattus norvegicus. Description: Maximum percent change in mean arterial pressure by the compound over control after po administration at 30 mg/kg dosage. Type of assay: functional, Artery. Summed up:
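Spontaneously hypertensive rats kept on a sodium-deficient diet received the agent orally. Value = maximum % change in mean arterial pressure over control. Duration = time outside a control area, defined as the means ±2 SD of arterial pressure and heart rate readings from 45 control rats.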

Assay [7] concerns Rattus norvegicus. Description: Time taken by the compound to change arterial pressure outside the control area at a dose of 30mg/kg, po. Type of assay: functional, Artery.
Assay [8] has as its target Angiotensin-converting enzyme (Rattus norvegicus) (UniProt P47820). Description: The time to 50% recovery of the angiotensin I response was measured after po administration at 0.3 mg/kg.
The target is the same in assay [9]. The assay can be described thus: Percentage inactivation of the angiotensin I induced vasopressor response in normotensive conscious rats after po administration at dose 0.058 mg/kg; 65-70.
Assay [10] has the same target. The assay can be described thus: The time to 50% recovery of the angiotensin I response was measured after po administration at 1.5 mg/kg; 0-30.
The target is the same in assay [11]. Description: Percentage inactivation of the angiotensin I induced vasopressor response in normotensive conscious rats after po administration at dose 1.5 mg/kg; 0-29.
Assay [12] shares this target. The assay can be described thus: Percentage inactivation of the angiotensin I induced vasopressor response in normotensive conscious rats after po administration at dose 1.5 mg/kg; 3-5.
Assay [13] has the same target. The assay can be described thus: The time to 50% recovery of the angiotensin I response was measured after po administration at 1.5 mg/kg; 30-50.
Assay [14] has the same target. Description: The time to 50% recovery of the angiotensin I response was measured after po administration at 0.15 mg/kg; 10-30.
Assay [15] has the same target. Description: Percentage inactivation of the angiotensin I induced vasopressor response in normotensive conscious rats after po administration at dose 1.50 mg/kg; 73-79.
For assay [16] the target is unchanged. Description: Percentage inactivation of the angiotensin I induced vasopressor response in normotensive conscious rats after po administration at dose 0.15 mg/kg; 24-49.
For assay [17] the target is unchanged. Description: The time to 50% recovery of the angiotensin I response was measured after po administration at 0.15 mg/kg; 60-140.
For assay [18] the target is unchanged. Description: Percentage inactivation of the angiotensin I induced vasopressor response in normotensive conscious rats after po administration at dose 0.15 mg/kg; 85-96.
Assay [19] has the same target. Description: The time to 50% recovery of the angiotensin I response was measured after po administration at 1.5 mg/kg.
The target is the same in assay [20]. Description: Percentage inactivation of the angiotensin I induced vasopressor response in normotensive conscious rats after po administration at dose 1.5 mg/kg; 20-34.
For assay [21] the target is unchanged. The assay can be described thus: The time to 50% recovery of the angiotensin I response was measured after po administration at 0.30 mg/kg.
Assay [22] has the same target. The assay can be described thus: Percentage inactivation of the angiotensin I induced vasopressor response in normotensive conscious rats after po administration at dose 0.08 mg/kg; 80-85.
The target is the same in assay [23]. The assay can be described thus: The time to 50% recovery of the angiotensin I response was measured after po administration at 1.5 mg/kg; 20-80.
Assay [24] has the same target. The assay can be described thus: Percentage inactivation of the angiotensin I induced vasopressor response in normotensive conscious rats after po administration at dose 1.5 mg/kg; 43-64.
The target is the same in assay [25]. Description: The time to 50% recovery of the angiotensin I response was measured after po administration at 1.5 mg/kg; 20-50.
Assay [26] shares this target. The assay can be described thus: Percentage inactivation of the angiotensin I induced vasopressor response in normotensive conscious rats after po administration at dose 1.5 mg/kg; 14-21.
Assay [27] shares this target. The assay can be described thus: Percentage inactivation of the angiotensin I induced vasopressor response in normotensive conscious rats after po administration at dose 1.5 mg/kg; 17-24. The conditions noted are these: at 1.5 mg/kg.

Angiotensin-converting enzyme (Rattus norvegicus), sequence (P47820 whole entry, looked up): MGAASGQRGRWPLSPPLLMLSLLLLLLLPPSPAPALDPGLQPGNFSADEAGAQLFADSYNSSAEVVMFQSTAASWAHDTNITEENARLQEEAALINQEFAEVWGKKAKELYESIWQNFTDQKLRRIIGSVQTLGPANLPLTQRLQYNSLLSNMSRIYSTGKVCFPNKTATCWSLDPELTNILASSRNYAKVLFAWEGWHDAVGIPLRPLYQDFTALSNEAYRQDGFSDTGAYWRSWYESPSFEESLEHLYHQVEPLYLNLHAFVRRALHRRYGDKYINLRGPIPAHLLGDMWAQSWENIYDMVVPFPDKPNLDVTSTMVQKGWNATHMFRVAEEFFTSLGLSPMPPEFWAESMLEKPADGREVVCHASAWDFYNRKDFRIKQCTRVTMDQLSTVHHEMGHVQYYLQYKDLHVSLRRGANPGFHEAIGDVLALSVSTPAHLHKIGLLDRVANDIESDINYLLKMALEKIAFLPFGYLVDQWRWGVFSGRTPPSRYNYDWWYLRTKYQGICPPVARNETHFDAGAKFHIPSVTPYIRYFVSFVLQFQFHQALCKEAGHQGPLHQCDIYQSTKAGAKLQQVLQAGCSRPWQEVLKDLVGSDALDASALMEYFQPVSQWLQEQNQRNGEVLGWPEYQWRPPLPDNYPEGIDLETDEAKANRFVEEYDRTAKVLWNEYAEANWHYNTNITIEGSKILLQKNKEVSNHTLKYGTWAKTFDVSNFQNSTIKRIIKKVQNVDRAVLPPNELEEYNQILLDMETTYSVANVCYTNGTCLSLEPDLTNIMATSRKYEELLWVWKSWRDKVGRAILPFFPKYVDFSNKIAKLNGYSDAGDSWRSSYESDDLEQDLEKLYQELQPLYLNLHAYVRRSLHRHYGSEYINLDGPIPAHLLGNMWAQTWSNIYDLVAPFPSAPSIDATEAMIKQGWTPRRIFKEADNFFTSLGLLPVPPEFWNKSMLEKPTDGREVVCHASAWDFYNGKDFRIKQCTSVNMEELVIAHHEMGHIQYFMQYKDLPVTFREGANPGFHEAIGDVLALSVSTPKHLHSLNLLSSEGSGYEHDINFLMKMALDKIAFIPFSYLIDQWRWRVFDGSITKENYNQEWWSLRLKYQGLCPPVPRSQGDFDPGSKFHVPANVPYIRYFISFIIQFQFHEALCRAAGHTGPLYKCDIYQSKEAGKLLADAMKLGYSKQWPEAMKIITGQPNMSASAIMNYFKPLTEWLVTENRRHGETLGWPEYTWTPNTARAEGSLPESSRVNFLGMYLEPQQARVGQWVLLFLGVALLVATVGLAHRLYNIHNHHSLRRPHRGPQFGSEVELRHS

As to `C[C@@H]1SC(=O)[C@@]2(C)Cc3ccccc3CN2C1=O`, the IC50 in assay [1] and in assay [2] was over 100 µM each time. This compound also had a Duration in [3] of 10 min. Moreover, in [4], the inhibition (as a rule, the relative decrease from the control value, in per cent) is 14%.
Regarding `CC(=O)S[C@H](C)C(=O)N1CSC[C@H]1C(=O)O`, in [5], the IC50 was 37 µM.
Regarding `C[C@H]1CSC(=O)[C@@H]2Cc3ccccc3CN2C1=O`, the IC50 in assay [2] was 0.8 µM.
Turning to `C[C@H](CS)C(=O)N1CCC[C@H]1C(=O)O` [CAPTOPRIL], the MAP in the assay with Rattus norvegicus [6] was -30%.
Take `CC1SC(=O)CNC1=O` (centres undefined): the IC50 in [1] and in assay [2] was 1.9 µM throughout.
Regarding `C[C@H](CSC(=O)C(C)(C)C)C(=O)N(CC(=O)O)C1CCCC1` [PIVOPRIL], the IC50 in assay [1] was found to be 0.017 µM. The Duration in the assay with Rattus norvegicus [7] is over 24 h; in assay [8], 60 min. Moreover, the MAP in the assay on Rattus norvegicus [6] was -30%. This compound also came in with an inhibition in assay [9] of 50%.
Consider `CC1CSC(=O)C2N(C1=O)C(C)(C)SC2(C)C` (centres undefined), for which the results for the IC50 in assay [1] and in [2] were 15 µM and 50 µM, respectively. Further, in [10], the Duration was 0 min. In assay [11], this compound displayed an inhibition of 0%.
With `CC1CSC(=O)[C@@H]2Cc3ccccc3CN2C1=O` (some centres undefined), the IC50 worked out at 0.045 µM in assay [1] and 0.018 µM in [2].
Regarding `CC1SC(=O)C(C)N(C2CCCC2)C1=O` (centres undefined), the values for the IC50 in assay [1] and in [2] were 6.8 µM and 27 µM, respectively. The same compound showed an inhibition in assay [12] of 3%.
As for `CC(=O)SC(C)C(=O)N(CC(=O)O)c1ccc(C)cc1` (centres undefined), in assay [5], the IC50 was determined as 0.18 µM.
Take `CC(S)C(=O)N1CSC[C@H]1C(=O)O` (stereo in doubt; 37b(R,R)): the IC50 in [5] was found to be 10 µM.
Compound `CC(=O)SC(C)C(=O)N1Cc2ccccc2CC1(C)C(=O)O` (centres undefined) registered an IC50 in assay [5] of over 100 µM.
`CC(S)C(=O)N(CC(=O)O)C1CCCC1` (centres undefined) showed an IC50 in assay [5] of 0.057 µM.
Take `CC(=O)SC(C)C(=O)N(C1CCCC1)C(C)C(=O)O` (centres undefined): in assay [5], the IC50 is 6.8 µM.
`CC(S)C(=O)N(C1CCCC1)C(C)C(=O)O` (centres undefined) came in with an IC50 in assay [5] of 6.8 µM.
Consider `CC(=O)SC(C)C(=O)N1C(C(=O)O)C(C)(C)SC1(C)C` (centres undefined), for which the IC50 in assay [5] was over 100 µM.
Take `CC1SC(=O)CN(C2CCCC2)C1=O` (centres undefined): the IC50 was 0.057 µM in assay [1] and 0.15 µM in assay [2]. The figures for the Duration in assay [13] and in [14] were 30 min and 10 min, respectively. For the same compound, the results for the inhibition in assay [15] and in assay [16] were 73% and 24%, respectively.
In turn, `CC(S)C(=O)N1CSC[C@H]1C(=O)O` (stereo in doubt; 37b(S,R)) displayed an IC50 in assay [5] of 0.14 µM.
The compound `CC(=O)SC(C)C(=O)N(C1CCCC1)C(C)(C)C(=O)O` (centres undefined) registered an IC50 in assay [5] of 95 µM.
On to `CC1CSC(=O)CN(C2CC3CCC2C3)C1=O` (centres undefined), for which the results for the IC50 in assay [1] and in assay [2] were 0.025 µM and 0.012 µM, respectively. Moreover, the Duration in assay [17] turned out to be 60 min. Also, the inhibition in assay [18] is 85%.
`CC1SC(=O)C(C)(C)N(C2CCCC2)C1=O` (centres undefined): the IC50 in assay [2] was determined as 90 µM. Further, the Duration in [19] stood at 20 min. In addition, the inhibition in assay [20] came out at 20%.
`CCOC(=O)[C@H](CCc1ccccc1)N[C@@H](C)C(=O)N1CCC[C@H]1C(=O)O`: the Duration with Rattus norvegicus [7] was over 24 h; in assay [21] it was 210 min. Moreover, the MAP in the assay on Rattus norvegicus [6] is recorded as -38%. In [22], this compound came in with an inhibition of 50%.
`CC(=O)SC(C)C(=O)N(CC(=O)O)C1CCCC1` (centres undefined) gave an IC50 in assay [5] of 0.51 µM.
On the same count and under the same terms, the result for `CC(=O)S[C@@H](C)C(=O)N1CSC[C@H]1C(=O)O` reads 1.7 µM; that for `CC(S)C(=O)N1C(C(=O)O)C(C)(C)SC1(C)C` (centres undefined), 21 µM.
On to `CC1CSC(=O)[C@@H]2CSCN2C1=O` (some centres undefined), for which the IC50 in [1] is 0.058 µM; in assay [2], 0.047 µM. This compound had a Duration in [23] of 20 min. Further, the inhibition in assay [24] came out at 43%.
Turning to `CC1SC(=O)C2N(C1=O)C(C)(C)SC2(C)C` (centres undefined), the values for the IC50 in [1] and in assay [2] were 21 µM and over 100 µM, respectively. Besides, in [25], the Duration amounted to 20 min. Further, the inhibition in assay [26] came to 14%.
On to `CC1SC(=O)[C@@H]2CCCN2C1=O` (some centres undefined), for which the IC50 in assay [2] came out at 33 µM. For the same compound, the Duration in assay [19] turned out to be 10 min. For the same compound, in [27], the inhibition is 17%.
In [5], `Cc1ccc(N(CC(=O)O)C(=O)C(C)S)cc1` (centres undefined) came in with an IC50 of 0.026 µM.
